Laboratory results published in ChEMBL document CHEMBL2331392, “Antiviral phenolic compounds from Arundina gramnifolia” (J Nat Prod, 2013).
In brackets after ≈: the same amount, converted by molar mass.

Key:
[1] = Therapeutic index, ratio of CC50 for human C8166 cells to EC50 for HIV-1 3B infected in human C8166 cells; assay type: cell-based; details: C8166 cells (CC50) and HIV-1 3B infected C8166 cells (EC50)
Procedure, shortened: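 CC50 came from MTT cytotoxicity on C8166 cells. EC50 came from inhibition of HIV-1 cytopathic effect in C8166 cells. Azidothymidine was the positive control. The index is CC50 divided by EC50.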

[2] = Cytotoxicity against human C8166 cells assessed as inhibition of cell viability after 3 days by MTT assay; assay type: cell-based
Procedure, shortened: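 C8166 cells tested with the MTT method. Cytotoxicity reported as CC50. Azidothymidine ran alongside as positive control.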

[3] = tested on: Human immunodeficiency virus 1; test: Antiviral activity against HIV-1 3B infected in human C8166 cells assessed as inhibition of syncytia formation after 3 days; assay type: functional, organism-based; details: Human immunodeficiency virus 1, 3B, C8166, 72 h
Tobacco mosaic virus [4] = test: Antiviral activity against TMV strain U1 infected in compound-pretreated Nicotiana glutinosa leaves assessed as inhibition of viral infection at 20 uM incubated with leaf for 6 hrs prior to viral inoculation; assay type: functional
Procedure, shortened: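 Protection assay with TMV U1 on tobacco leaves. Leaves were pretreated with compound at 20 μM for 6 h before virus inoculation. Compounds were dissolved in DMSO and diluted with water; a DMSO solution served as negative control and ningnanmycin as positive control. Inhibition rates are mean ± SD, n = 3.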

Tobacco mosaic virus [5] = test: Antiviral activity against TMV strain U1 infected in Nicotiana glutinosa leaves assessed as decrease in number of local leaf lesions incubated with virus for 30 mins prior to inoculation on leaves measured 3 to 4 days post-viral infection by half-leaf method; assay type: functional, organism-based
Procedure, shortened: (§1)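 Half-leaf assay on N. glutinosa. TMV U1 was multiplied in N. tabacum cv. K326, purified, and set to 20 mg/mL by UV absorbance at 260 nm. Compounds were dissolved in DMSO and diluted with water. Virus and compound were mixed for 30 min and applied to the left leaf half; the right half got virus plus matched DMSO. Ningnanmycin served as positive control. Three leaf blades per compound. Inhibition % = (C−T)/C×100 from mean local lesion counts.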

Tobacco mosaic virus [6] = test: Antiviral activity against TMV strain U1 infected in Nicotiana glutinosa leaves assessed as decrease in number of local leaf lesions at 20 uM incubated with virus for 30 mins prior to inoculation on leaves measured 3 to 4 days post-viral infection by half-leaf method; assay type: functional; procedure, shortened: as §1

Structure (SMILES)	selectivity ratio [1]	CC50 at 72 h [2] [µg/mL]	EC50 [3] [µg/mL]	inhibition at 20 µM (Tobacco mosaic virus [4]) [%]	IC50 (Tobacco mosaic virus [5]) [µM]	inhibition at 20 µM (Tobacco mosaic virus [6]) [%]
COc1cc(O)cc2c1-c1c(O)ccc(O)c1C2=O	19.3	105 (≈ 408 µM)	5.47 (≈ 21.2 µM)	16.7	98.3	17.4
COc1cc(O)cc2c1-c1c(O)cc(O)cc1C2=O	31.8	86.7 (≈ 336 µM)	2.73 (≈ 10.6 µM)	–	–	7.9
COc1ccc(/C=C/Cc2ccc(O)c(OC)c2OC)cc1O [CANDENATENIN A]	44.3	145 (≈ 459 µM)	3.28 (≈ 10.4 µM)	24	70.6	21.2
C/C=C/c1cc(OC)c(OC)cc1C(=O)c1cc(OC)c(OC)c(OC)c1 [GRAMNIPHENOL B]	106	134 (≈ 361 µM)	1.27 (≈ 3.41 µM)	–	–	–
COc1ccc2c(c1)C=C[C@@H](c1ccc(O)c(C(=O)CCO)c1OC)O2 [GRAMNIPHENOL C]	44.3	145 (≈ 407 µM)	3.28 (≈ 9.2 µM)	56.3	20.8	48.2
C=C(C)[C@H](O)COc1cc(OC)c2c(c1)C(=O)c1c(O)ccc(O)c1-2 [GRAMNIPHENOL D]	> 137	> 200	1.46 (≈ 4.26 µM)	11.4	129	13.3
C=C(C)[C@H](O)COc1cc(OC)c2c(c1)C(=O)c1cc(O)cc(O)c1-2 [GRAMNIPHENOL E]	> 127	> 200	1.58 (≈ 4.62 µM)	–	–	7.16
CC1(C)C=Cc2cc3cc(-c4ccc(O)cc4)oc3cc2O1 [GRAMNIPHENOL F]	19.6	102 (≈ 351 µM)	5.22 (≈ 17.9 µM)	33.8	40.8	35.8
COc1ccc(-c2cc3cc4c(cc3o2)OC(C)(C)C=C4)cc1 [GRAMNIPHENOL G]	13.9	88.7 (≈ 290 µM)	6.38 (≈ 20.8 µM)	36.1	57.7	32.1
Oc1cc(O)cc(-c2cc3ccc(O)cc3o2)c1 [MORACIN M]	12.5	57.4 (≈ 237 µM)	4.59 (≈ 18.9 µM)	10.2	128	13.2
CNCC(=O)N[C@@H](CO)C(=O)N[C@H]1[C@H](O)[C@@H](O)[C@H](n2ccc(N)nc2=O)O[C@@H]1C(N)=O [NINGNANMYCIN]	–	–	–	30	42.2	31.8
Cc1cn([C@H]2C[C@H](N=[N+]=[N-])[C@@H](CO)O2)c(=O)[nH]c1=O [ZIDOVUDINE]	> 5880	> 200	–	–	–	–
